The values below come from ChEMBL document CHEMBL1773009, “Red-fluorescent argininamide-type NPY Y1 receptor antagonists as pharmacological tools” (Bioorg Med Chem, 2011).

In series [1] the target is T1, Neuropeptide Y receptor type 1 (Homo sapiens) (UniProt P25929).
T1 sequence (whole entry): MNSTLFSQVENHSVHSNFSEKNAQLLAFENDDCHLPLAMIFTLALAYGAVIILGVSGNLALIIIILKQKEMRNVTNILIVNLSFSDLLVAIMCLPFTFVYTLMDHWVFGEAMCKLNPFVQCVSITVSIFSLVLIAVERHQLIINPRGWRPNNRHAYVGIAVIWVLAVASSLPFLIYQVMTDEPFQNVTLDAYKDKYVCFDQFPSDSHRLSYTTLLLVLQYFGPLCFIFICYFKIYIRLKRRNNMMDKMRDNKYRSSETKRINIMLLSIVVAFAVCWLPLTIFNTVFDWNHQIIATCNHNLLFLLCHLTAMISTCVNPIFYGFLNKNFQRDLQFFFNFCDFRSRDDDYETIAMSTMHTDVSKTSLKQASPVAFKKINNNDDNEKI
Briefly: Antagonist activity at Y1R in human MCF-7 cells at 80 nM after 23 mins by fluorescence confocal microscopy. Format: functional, cell-based. The conditions noted are these: MCF7. The procedure, abridged: (§1)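 MCF-7-Y1 cells (MCF-7 subclone with 2–3-fold higher Y1R expression) pretreated 48 or 72 h with 1 nM 17β-estradiol; live-cell confocal imaging of fluorescent ligand (50–80 nM) after 5–23 min at rt in Leibovitz L15; non-specific binding with excess BIBP 3226 (5 µM or 80–125-fold); autofluorescence control.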

For series [2], the target named is T1, Neuropeptide Y receptor type 1 (Homo sapiens). The series can be described thus: Antagonist activity at Y1R in human HEL cells assessed as inhibition of pNPY induced [Ca2+] mobilisation. Format: functional, cell-based.
Series [3] in a line: Chemical stability of the compound in DMSO at below 0 degC. The format is physicochemical.
In series [4] the target is T2, Neuropeptide Y receptor type 1 (Homo sapiens, UniProt P25929).
T2 sequence (P25929 whole entry): T1 sequence (whole entry)
Briefly: Displacement of [3H]-UR-MK114 from Y1R in human SK-N-MC cells. The format is cell-based. (In general: In a radioligand displacement assay an active substance lowers the binding of a labelled ligand.)

The target in series [5] is T3, Neuropeptide Y receptor type 5 (Homo sapiens, UniProt Q15761).
T3 sequence (Q15761 whole entry): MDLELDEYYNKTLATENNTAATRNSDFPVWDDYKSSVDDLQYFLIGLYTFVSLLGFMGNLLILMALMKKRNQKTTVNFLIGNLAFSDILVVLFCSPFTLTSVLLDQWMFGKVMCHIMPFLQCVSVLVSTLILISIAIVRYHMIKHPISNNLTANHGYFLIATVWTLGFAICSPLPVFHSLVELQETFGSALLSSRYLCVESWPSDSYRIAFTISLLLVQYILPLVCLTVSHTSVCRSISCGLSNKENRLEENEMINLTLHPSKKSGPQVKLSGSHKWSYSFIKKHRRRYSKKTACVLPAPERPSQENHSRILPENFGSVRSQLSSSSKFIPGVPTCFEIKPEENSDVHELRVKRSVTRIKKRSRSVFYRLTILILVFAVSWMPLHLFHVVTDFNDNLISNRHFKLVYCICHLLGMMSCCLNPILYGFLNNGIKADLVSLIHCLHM
The series can be described thus: Displacement of Dy-635-pNPY from human Y5R expressed in HEC-1B cells by flow cytometry.

The target in series [6] is Neuropeptide Y receptor type 4 (Homo sapiens, UniProt P50391). The series can be described thus: Displacement of Cy5-[K4]-hpp from human Y4R expressed in CHO cells by flow cytometry. The format is cell-based. The procedure, abridged:
(§2)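 Flow cytometric displacement of labelled peptides: Cy5-[K4]-hPP on CHO-Y4 cells; Dy-635-pNPY or Cy5-pNPY on CHO-Y2 and HEC-1B-Y5 cells. Test ligands only at 1 and 10 µM or at 0.3 and 1 µM; for the red-excitable ligand, its own fluorescence without peptide was subtracted.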
(In general: Flow cytometry measures light scatter and fluorescence of single cells or particles in a stream.)

Series [7] addresses T2, Neuropeptide Y receptor type 1. The series can be described thus: Displacement of [3H]-UR-MK114 from Y1R in human SK-N-MC cells by radioligand competition binding.
Series [8] has as its target T1, Neuropeptide Y receptor type 1 (Homo sapiens). The series can be described thus: Antagonist activity at Y1R in human MCF-7 cells at 50 nM after 12 to 15 mins by fluorescence confocal microscopy. Format: functional, cell-based. The conditions noted are these: MCF7. A digest of the protocol: as §1
Series [9] concerns the target T2, Neuropeptide Y receptor type 1. The series can be described thus: Binding affinity at Y1R in human MCF-7 cells by flow cytometry. The format is cell-based, MCF7. A digest of the protocol:
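MCF-7-Y1 cells given 1 nM 17β-estradiol 3 days beforehand, trypsinised, suspended at 0.5–1 × 10^6 cells/mL in HEPES-buffered saline, 1% DMSO; saturation with fluorescent ligand 1–50 nM (non-specific: 200-fold BIBP 3226) or competition against 10 nM labelled ligand (0.03–3000 nM competitor); 15 min dark, rt; 635 nm excitation, FL-4 readout, 20,000 gated events.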

Series [10] can be described thus: Chemical stability in aqueous buffer assessed as compound decomposition after 90 mins at pH 7 by HPCL. Format: physicochemical. The conditions noted are these: read-out: Activity. A digest of the protocol: (§3)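 Compound at 50 µM final (from 1 mM DMSO stock) in PBS pH 7.0, 20 °C; aliquots at 20 and 90 min diluted with acetonitrile/H2O/1% TFA, analysed by RP-HPLC (220 nm); release of parent argininamide quantified against a five-point calibration curve (0.3–25 µM).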

The target of series [11] is T4, Neuropeptide Y receptor type 2 (Homo sapiens, UniProt P49146).
T4 sequence (P49146 whole entry): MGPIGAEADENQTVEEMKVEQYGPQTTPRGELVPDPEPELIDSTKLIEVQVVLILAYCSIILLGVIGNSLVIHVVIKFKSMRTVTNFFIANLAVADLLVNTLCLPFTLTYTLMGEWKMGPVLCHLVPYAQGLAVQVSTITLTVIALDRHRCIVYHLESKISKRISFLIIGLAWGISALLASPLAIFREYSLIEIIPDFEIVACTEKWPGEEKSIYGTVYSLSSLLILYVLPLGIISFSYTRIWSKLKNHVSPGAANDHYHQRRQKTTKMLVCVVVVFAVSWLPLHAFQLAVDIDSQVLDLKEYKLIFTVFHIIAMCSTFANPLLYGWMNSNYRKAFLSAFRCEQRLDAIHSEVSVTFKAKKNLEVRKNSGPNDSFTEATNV
The series can be described thus: Displacement of Dy-635-pNPY from human Y2R expressed in CHO cells by flow cytometry. The format is cell-based. The procedure, abridged:
as §2

A short description of series [12]: Chemical stability in aqueous buffer assessed as compound decomposition after 20 mins at pH 7 by HPCL. The format is physicochemical. The conditions noted are these: read-out: Activity. The procedure, abridged:
as §3

Active and inactive are the calls of the source. The rule behind the calls is not given here.

Sequence of Neuropeptide Y receptor type 4 (P50391 whole entry): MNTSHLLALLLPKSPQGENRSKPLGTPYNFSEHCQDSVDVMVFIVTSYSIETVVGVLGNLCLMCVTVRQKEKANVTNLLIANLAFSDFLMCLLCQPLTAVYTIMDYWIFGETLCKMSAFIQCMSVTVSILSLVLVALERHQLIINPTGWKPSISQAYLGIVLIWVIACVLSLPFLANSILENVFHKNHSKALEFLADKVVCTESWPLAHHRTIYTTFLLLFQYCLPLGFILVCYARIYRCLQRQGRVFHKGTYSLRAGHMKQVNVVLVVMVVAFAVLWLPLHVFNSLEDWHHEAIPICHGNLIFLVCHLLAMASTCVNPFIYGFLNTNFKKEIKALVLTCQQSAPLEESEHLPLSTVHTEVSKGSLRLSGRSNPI

`Cc1cc(/C=C/c2cc3c4c(c2)CCCN4CCC3)cc(C)[n+]1CCN(CCNC(=O)CCCNC(=O)CCCC(=O)/N=C(\N)NCCC[C@@H](NC(=O)C(c1ccccc1)c1ccccc1)C(=O)NCc1ccc(O)cc1)CCNC(=O)CCCNC(=O)CCCC(=O)/N=C(\N)NCCC[C@@H](NC(=O)C(c1ccccc1)c1ccccc1)C(=O)NCc1ccc(O)cc1.O=C([O-])C(F)(F)F`: the result in series [1] was Active. For the same compound, the antagonist equilibrium constant (Kb) (usually the equilibrium dissociation constant of an antagonist, usually derived from a functional assay) in series [2] came out at 1 nM. This compound registered a Stability in series [3] of 12 months. The Ki (in general, a measure of affinity in units of concentration, obtained from inhibition or displacement) in series [4] stood at 56 nM.
On to `CN(C)c1ccc(/C=C/C=C/c2sc3ccccc3[n+]2CCCC(=O)NCCCCNC(=O)/N=C(/N)NCCC[C@@H](NC(=O)C(c2ccccc2)c2ccccc2)C(=O)NCc2ccc(O)cc2)cc1.O=C([O-])C(F)(F)F`, for which the IC50 in [5], in series [6] and in [11] was more than 1000 nM throughout. Further, the inhibition constant (Ki) was more than 400 nM in [5]; more than 500 nM in series [6]; 26 nM in series [7]; more than 500 nM in [11]; 26 nM in series [4]. For the same compound, in series [2], the Kb was found to be 0.7 nM. In [3], the Stability was 12 months. Besides, in series [8], the outcome was Active. For the same compound, the affinity in series [9], expressed as Kd, was 5 nM. In series [10], the degraded at 1.5 h was found to be 0%. Further, in [12], the degraded at 20 min came to 0%.
